Among the data in ChEMBL document CHEMBL4049400, “Aldehyde Oxidase Mediated Metabolism in Drug-like Molecules: A Combined Computational and Experimental Study” (J Med Chem, 2017) are Drug metabolism and Retention time values, retold here.

In data set [1] the target is T1, Aldehyde oxidase (Homo sapiens, UniProt Q06278).
T1 sequence (Q06278 whole entry): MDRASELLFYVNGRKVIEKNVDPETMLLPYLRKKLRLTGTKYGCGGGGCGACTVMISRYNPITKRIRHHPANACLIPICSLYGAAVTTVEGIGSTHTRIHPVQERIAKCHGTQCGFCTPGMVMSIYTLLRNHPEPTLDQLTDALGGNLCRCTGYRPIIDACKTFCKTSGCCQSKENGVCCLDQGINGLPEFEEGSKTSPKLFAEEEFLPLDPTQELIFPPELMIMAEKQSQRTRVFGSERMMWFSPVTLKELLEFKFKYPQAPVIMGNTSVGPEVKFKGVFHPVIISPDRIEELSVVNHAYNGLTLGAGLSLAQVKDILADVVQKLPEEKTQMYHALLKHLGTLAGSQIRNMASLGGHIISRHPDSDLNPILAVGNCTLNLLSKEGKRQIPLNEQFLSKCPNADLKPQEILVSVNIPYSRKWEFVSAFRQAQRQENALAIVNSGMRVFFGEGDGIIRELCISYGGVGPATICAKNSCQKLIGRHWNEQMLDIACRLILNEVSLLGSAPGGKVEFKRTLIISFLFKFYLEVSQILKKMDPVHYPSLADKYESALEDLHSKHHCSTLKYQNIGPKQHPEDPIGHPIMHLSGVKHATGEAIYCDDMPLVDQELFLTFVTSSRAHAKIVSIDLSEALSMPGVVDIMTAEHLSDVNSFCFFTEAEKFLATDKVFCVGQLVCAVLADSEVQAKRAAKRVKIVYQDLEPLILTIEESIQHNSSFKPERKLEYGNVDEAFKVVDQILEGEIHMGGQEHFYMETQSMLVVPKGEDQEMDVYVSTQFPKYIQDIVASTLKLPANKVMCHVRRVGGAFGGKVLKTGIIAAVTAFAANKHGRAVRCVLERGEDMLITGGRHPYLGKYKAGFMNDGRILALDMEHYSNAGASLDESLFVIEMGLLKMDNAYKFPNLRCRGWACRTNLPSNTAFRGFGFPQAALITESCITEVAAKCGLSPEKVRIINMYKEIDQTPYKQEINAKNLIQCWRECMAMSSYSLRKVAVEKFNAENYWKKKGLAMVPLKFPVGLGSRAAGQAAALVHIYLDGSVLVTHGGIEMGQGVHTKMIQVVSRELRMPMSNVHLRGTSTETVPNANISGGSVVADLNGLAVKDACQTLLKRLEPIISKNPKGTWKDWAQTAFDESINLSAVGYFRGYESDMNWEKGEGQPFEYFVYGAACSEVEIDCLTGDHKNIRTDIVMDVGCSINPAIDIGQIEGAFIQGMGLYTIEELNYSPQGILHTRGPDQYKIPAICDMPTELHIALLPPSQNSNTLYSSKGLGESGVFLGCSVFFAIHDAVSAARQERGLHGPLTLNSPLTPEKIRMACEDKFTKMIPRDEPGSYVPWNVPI
Briefly: Drug metabolism in human liver cytosol assessed as AOX-mediated oxidative metabolite formation by measuring decrease in the liquid chromatography-mass spectrometry peak at 10 uM after 30 min by UPLC/Q-TOF MS analysis. The format is ADME. The settings on record: 0.5 h. The procedure, abridged:
(§1)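 Pooled human liver cytosol, 0.5 mg/mL protein, in 100 mM potassium phosphate pH 7.4; 3 min preincubation at 37 °C, then 10 μM substrate (final; DMSO 0.1% v/v). Quenched after 30 min with equal volume ice-cold acetonitrile, centrifuged, supernatant run by UPLC/Q-TOF MS in positive ion mode. Controls without substrate or with inactivated enzyme; duplicate incubations.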

Data set [2] deals with T1, Aldehyde oxidase. Briefly: Drug metabolism in human liver cytosol assessed as as AOX-mediated quinolone group metabolism at 10 uM after 30 mins by UPLC/Q-TOF MS analysis. The format is ADME. The settings on record: 0.5 h. The procedure, abridged:
as §1

Data set [3] concerns the target T1, Aldehyde oxidase. Briefly: Drug metabolism in human liver cytosol assessed as AOX-mediated 2-fluoro-N-methyl-4-(3-oxo-7-(quinolin-7-ylmethyl)-3,4-dihydroimidazo[1,2-b][1,2,4]triazin-2-yl)benzamide metabolite formation by measuring LC-MS peak area of the metabolite at 10 uM after 30 mins in presence of menadione by UPLC/Q-TOF MS analysis. The format is ADME. The settings on record: 0.5 h. A digest of the protocol:
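Human liver cytosol (0.5 mg/mL protein) in 100 mM phosphate buffer preincubated 10 min at 37 °C with 100 μM menadione (DMSO 0.2% v/v final), then 10 μM substrate (final) added. Stopped at 30 min with equal volume ice-cold acetonitrile; metabolites detected by UPLC/Q-TOF MS. Inhibitor-free controls run alongside; duplicate incubations.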

For data set [4], the target named is T1, Aldehyde oxidase. Briefly: Drug level in human liver cytosol treated with capmatinib assessed as AOX-mediated metabolite formation at 10 uM after 30 min by UPLC/Q-TOF MS analysis. The following applies: 0.5 h. The format is ADME. The procedure, abridged:
as §1

Data set [5] can be described thus: Retention time of the compound by UPLC/Q-TOF MS analysis. A digest of the protocol: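 HSS T3 column (1.8 μm, 100 × 2.1 mm) at 45 °C, 0.4 mL/min. Mobile phase: 5 mM ammonium acetate with 0.1% formic acid (A) and acetonitrile (B). Gradient 10% B for 1 min, to 65% B over 6 min, to 99% B over 0.5 min, held 1.5 min, back to 10% B. Positive-ion Q-TOF detection, m/z 80–1000.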

For data set [6], the target named is T1, Aldehyde oxidase. Briefly: Drug metabolism in human liver cytosol assessed as AOX-mediated 2-fluoro-N-methyl-4-(3-oxo-7-(quinolin-7-ylmethyl)-3,4-dihydroimidazo[1,2-b][1,2,4]triazin-2-yl)benzamide metabolite formation by measuring LC-MS peak area of the metabolite at 10 uM after 30 min by UPLC/Q-TOF MS analysis. The following applies: 0.5 h. The format is ADME. A digest of the protocol:
as §1

For `CNC(=O)c1ccc(-c2cnc3ncc(Cc4ccc5ncccc5c4)n3n2)cc1F` [CAPMATINIB], the Drug metabolism result on Aldehyde oxidase [1] was “Metabolite_Detected”.

As for `Cn1cc(-c2ccc3ncc(Cc4ccc5ncccc5c4)n3n2)cn1`, the Drug metabolism result on Aldehyde oxidase [1] is listed as “Metabolite_Detected”.

Turning to `OCCn1cc(-c2cnc3nnn(Cc4ccc5ncccc5c4)c3n2)cn1` [PF-04217903], the Drug metabolism result at Aldehyde oxidase [2] and at Aldehyde oxidase [1] was “Metabolite_Detected” in each case.

For the compound `Cn1cc(-c2ccc3nnc(C(F)(F)c4ccc5ncccc5c4)n3n2)cn1` [JNJ-38877605], at Aldehyde oxidase [2], the Drug metabolism entry is reported as “Metabolite_Detected”.

Regarding `Cn1cc(-c2ccc3nnc(Sc4ccc5ncccc5c4)n3n2)cn1` [SGX-523], on Aldehyde oxidase [2], the Drug metabolism entry is “Metabolite_Detected”.

Turning to `CNC(=O)c1ccc(-c2nn3c(Cc4ccc5ncccc5c4)cnc3[nH]c2=O)cc1F`, the results for the Drug metabolism at Aldehyde oxidase [3], on Aldehyde oxidase [4] and at Aldehyde oxidase [6] were 3220, “Metabolite_Detected” and 136000, respectively. Moreover, the Retention time in data set [5] was determined as 3.63 min.
